Screens as filed in PubChem BioAssay.
Beta cell apopt = inhibitors of cytokine-induced beta cell apoptosis, primary screen, luminescence. INS-1E cytokine-induced death, ATP luminescence, 48 h; percent of positive-control rescue, neutral wells zero. protection from apoptosis, % (concentration not given with the values). hit rate 0.8% among 300,000;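 active = Every replicate reaches about 75%, or at least half do and their mean reaches it too, limit read from the data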;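 note: higher means more ATP so stronger rescue from cytokine killing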
Mdm2-MdmX inh = inhibitors of human Mdm2-MdmX association, primary screen, cell-based, luminescence, split luciferase, SaOS-2, uHTS; Protein Mdm4 (Homo sapiens) + E3 ubiquitin-protein ligase Mdm2 (Homo sapiens), …; AID 485346, 2010; inhibition, % at 8 µM; hit rate 3% among 330,000; SaOS-2 split-luciferase Mdm2/MdmX complementation;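 active = inhibition of at least 50% at 8 µM in the primary screen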
T cruzi inh = inhibitors of intracellular T. cruzi growth, primary screen, luminescence, NIH3T3 host cells; T. cruzi beta-gal in NIH3T3, 90 h; inhibition, % (concentration not given with the values); hit rate 1.4% among 300,000;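 active = mean inhibition across valid replicates above about 55%, limit read from the data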;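 note: signal also drops with host cell toxicity which is not excluded here; higher percent means less beta-gal luminescence so fewer parasites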
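System: Mouse NIH/3T3 fibroblasts infected with β-gal-expressing T. cruzi Tulahuen C4 | Quantity: NIH/3T3 cells, 5,000 per well | Reagent: 5000 reporter trypomastigotes per well | Dosing: Compound pinned at 50 nL/well, DMSO | Schedule: 3 h host attachment, then at least 90 h co-culture | Detection: GalScreen luminescence, 60 min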
CSC inhib = cancer stem cell viability inhibitors, primary screen, luminescence; cancer stem cell-like cells viability; inhibition, % at 7.5 µM; hit rate 1.1% among 300,000; AID 2717, 2010; in the data active = inhibition above about 75%; tested in HMLE shEcad cells
CHOP UPR activ = activators of apoptotic CHOP UPR arm, primary screen, cell-based, CHO-CHOP luciferase reporter, luminescence, uHTS | AID 449763, 2010 | hit rate 0.34% among 330,000 | activation, % at 10 µM | UPR activation; percent of tunicamycin response over DMSO baseline;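 active = at 10 µM dose, activation of 40% or more, normalized to positive control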
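Test system: CHO-CHOP cells, stable luciferase reporter of PERK-eIF2a-CHOP signalling | Quantity: 500 CHO-CHOP cells per well | Buffer or medium: F12 plus 10% serum | Compound dosing: 10 µM single point, 0.5% DMSO | Schedule: 6 h compound treatment, 37 °C | Signal: Luciferase luminescence | Control set: Tunicamycin high control, DMSO low control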
UPR XBP1 act = activators of adaptive XBP1 UPR arm, primary screen, cell-based, CHO-XBP1 luciferase reporter, luminescence, uHTS. IRE1-XBP1 UPR activation; percent of tunicamycin response, DMSO as zero. hit rate 0.33% among 330,000. activation, % at 20 µM;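 active = versus positive control, 20 µM dose yields 30% or more activation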
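Material: CHO cell line with stable XBP1 luciferase reporter; buffer or medium: F12 medium containing 10% fetal bovine serum; compound: single point, 20 µM final compound, 1% DMSO; incubation: 6 h treatment, 37 °C; measured by: glow luminescence from Steady-Glo reagent; evaluation: activation, % of tunicamycin; control set: tunicamycin high, DMSO low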
Large screens that a line does not name were inactive. Only some compounds are listed: those with a hit (about 5% of all), similar ones and a draw of the others.

O=C(NCc1cccnc1)/C(=C\c1ccc(-c2cccc(Cl)c2)o1)S(=O)(=O)c1ccccc1	Beta cell apopt 104, CSC inhib 101 (no result: Mdm2-MdmX inh, CHOP UPR activ, UPR XBP1 act)
CCC(=O)N1c2ccc(S(=O)(=O)N3CCN(c4ccc([N+](=O)[O-])cc4)CC3)cc2CC1C (centres undefined)	Beta cell apopt 92
Cn1cc(CN2CCC(n3nccc3NC(=O)C3CCCC3)CC2)cn1	none
OCc1ccnc2c(O)cccc12	T cruzi inh 56.7
Cc1cc(C(=O)N(C)CC2CCCN(CCc3ccc(F)cc3)C2)c(C)o1 (centres undefined)	T cruzi inh 56
CCCCn1c(N)c(N(CCOC)C(=O)c2oc3ccc(OCC)cc3c2C)c(=O)[nH]c1=O	none (no result: CSC inhib)
CC1CC(C)(C)NC(=S)N1CC(=O)N1CCN(Cc2ccc3c(c2)OCO3)CC1 (centres undefined)	none
CN(C)c1ccc(/C(=N\O)c2ccccc2)cc1	none
O=C(NCC(c1ccco1)N1CCCC1)c1ccccc1Sc1ccc(C(F)(F)F)cc1[N+](=O)[O-] (centres undefined)	T cruzi inh 55.8
COc1cc(OC)cc(C(=O)Nc2ccc(S(=O)(=O)Nc3ccccn3)cc2)c1	none (no result: CSC inhib)
CC(C)(C)OC(=O)N[C@@H](CC(=O)OCc1ccccc1)C(=O)O	none
O=c1cc[nH]c2ccc(OC(F)(F)F)cc12	none
O=C(CNC1CCN(Cc2ccccc2)CC1)Nc1ccc(S(=O)(=O)N2CCCCC2)cc1	T cruzi inh 54.9
Cc1ccc(S(=O)(=O)CC2CSc3nc4ccccc4n32)cc1 (centres undefined)	Beta cell apopt 91.9
COc1ccc(C(=O)NNC(=S)NC(=O)c2ccco2)cc1	none
CCN1CCCC1CNC(=O)c1ccc(Sc2ccccc2Cl)c([N+](=O)[O-])c1 (centres undefined)	none
CCOC(=O)c1c(-c2cccs2)csc1NC(=O)c1ccncc1	T cruzi inh 55
Oc1ccc(Br)cc1/C=N/Nc1nc(N2CCCCC2)nc(N2CCOCC2)n1	T cruzi inh 74
CCOc1cccc(OCCOCCN2CCCC2)c1	none
CCOc1cc(C)c(C(C)C)cc1S(=O)(=O)n1cnc(C)c1	T cruzi inh 55.3
CCC(=O)Nc1cccc(-c2ccc(N3CCC(C)CC3)nn2)c1	none
N=c1c2c(n(Cc3ccc(Cl)cc3)c3c1CCC3)CCC2	T cruzi inh 79 (no result: CSC inhib)
COC(=O)C1=C(C)N(CC2CC2)C(=NCc2cccc(Cl)c2)N[C@H]1c1ccccc1	none (no result: Beta cell apopt)
O=C(COC(=O)C1CCN(c2ccc(C(F)(F)F)cn2)CC1)NCc1ccc(F)cc1	none
C=C(C)COc1ccc(-c2ncnc(C(F)(F)F)c2-c2ccc(OC)cc2)c(O)c1	none
CCOC(=O)C1CCN(C(=O)c2ccc(OCC(=O)Nc3cccc(C(F)(F)F)c3)c(OC)c2)CC1	none (no result: CSC inhib)
Cc1cc(CN2CCN(CCC#N)CC2)c(O)c(C2(C)CCCCC2)c1	T cruzi inh 55
CCc1ccccc1NC(=O)c1ccc([N+](=O)[O-])s1	T cruzi inh 60
O=C(N/N=C/c1cc2c3c(c1O)CCCN3CCC2)c1ccccc1O	T cruzi inh 59 (no result: Beta cell apopt, Mdm2-MdmX inh, CSC inhib, CHOP UPR activ, UPR XBP1 act)
N#C/C(=C\c1ccc(O)c(O)c1)C(=O)N1CCc2ccccc21	CHOP UPR activ 174.6 (no result: T cruzi inh)
CC(=O)Oc1ccc(/C=C(\NC(=O)c2ccco2)C(=O)NCc2ccco2)cc1	none
COCCn1c(C)cc(C(=O)COC(=O)/C=C/c2c(C)nn(C3CCS(=O)(=O)C3)c2Cl)c1C (centres undefined)	none (no result: Beta cell apopt)
N#Cc1ccc(/C=N/N=C(N)N)cc1	none
COc1ccc(CNC(=O)C(NC(C)=O)C(=O)Nc2ccc(C(C)C)cc2)cc1 (centres undefined)	none
O=C(Nc1ccccc1)Nc1ccccc1NS(=O)(=O)c1cccs1	none
O=C(CCc1nnc(CCCCc2ccccc2)o1)NCCc1cccnc1	T cruzi inh 60.4
CCC(C)NC(=O)c1ccc(CN2CCc3ccccc3C2)cc1 (centres undefined)	none
